One may read the pIC50 as the IC50 on a negative log10 scale, so that one unit is a factor of ten. In general, MIC refers to the least concentration at which growth counts as inhibited.

pIC50: −log10 of the molar value. A value given as a limit tells only on which side of the number the result lay.

The target of assay [1] is T1, Chitinase B (Serratia marcescens, UniProt P11797).
T1 sequence (P11797 whole entry): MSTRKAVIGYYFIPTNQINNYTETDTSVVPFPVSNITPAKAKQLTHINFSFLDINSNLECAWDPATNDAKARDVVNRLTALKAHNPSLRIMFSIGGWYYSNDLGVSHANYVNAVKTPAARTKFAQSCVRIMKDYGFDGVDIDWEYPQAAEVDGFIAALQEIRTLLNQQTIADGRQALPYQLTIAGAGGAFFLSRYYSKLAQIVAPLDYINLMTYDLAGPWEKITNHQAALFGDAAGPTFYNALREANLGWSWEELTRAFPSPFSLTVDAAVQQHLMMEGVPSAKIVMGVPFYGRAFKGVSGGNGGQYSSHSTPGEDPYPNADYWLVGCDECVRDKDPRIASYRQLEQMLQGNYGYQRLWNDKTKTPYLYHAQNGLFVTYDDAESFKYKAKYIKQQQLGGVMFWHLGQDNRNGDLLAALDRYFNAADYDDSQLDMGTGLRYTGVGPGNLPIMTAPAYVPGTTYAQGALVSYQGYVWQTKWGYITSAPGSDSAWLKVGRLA
Kind of assay: Inhibition of Serratia marcescens chitinase ChiB assessed as reduction in chitinolytic activity using 4MU-(GlcNAc)2 substrate by fluorescence based assay. An outline of the steps: (§1)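 Crude SmChiB: supernatant of sonicated E. coli DH5α carrying pMCB7, grown 24 h at 37 °C in LB with ampicillin and 0.5 mM IPTG, then diluted ×40. Enzyme and inhibitors (in MeOH) were mixed in 0.1 M phosphate, pH 7.0, at 37 °C, and 80 μM 4MU(GlcNAc)2 solution was added. Fluorescence (ex 355/em 460 nm) was read every 60 s, with rates corrected for inhibitor quenching. IC50 was taken from sigmoidal dose–response fits.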

Assay [2] relates to Acinetobacter calcoaceticus. Kind of assay: Antibacterial activity against Acinetobacter calcoaceticus IFO12552 by antimicrobial disk and dilution susceptibility test. Format: functional.
Assay [3] relates to Staphylococcus aureus. Briefly: Antibacterial activity against methicillin-sensitive Staphylococcus aureus Smith by antimicrobial disk and dilution susceptibility test. Format: functional.
For assay [4], the system named is Pseudomonas aeruginosa. Briefly: Antibacterial activity against Pseudomonas aeruginosa 46001 by antimicrobial disk and dilution susceptibility test. The class given is functional.
Assay [5] has as its system Staphylococcus aureus. Kind of assay: Antibacterial activity against methicillin-sensitive Staphylococcus aureus FDA209P by antimicrobial disk and dilution susceptibility test. Format: functional.
In assay [6] the test system is Proteus mirabilis. Briefly: Antibacterial activity against Proteus mirabilis IFO3849 by antimicrobial disk and dilution susceptibility test. The class given is functional.
Assay [7] deals with Serratia marcescens. Kind of assay: Antibacterial activity against Serratia marcescens IFO12648 by antimicrobial disk and dilution susceptibility test. Format: functional.
Assay [8] deals with Pseudomonas aeruginosa. Kind of assay: Antibacterial activity against Pseudomonas aeruginosa E-2 by antimicrobial disk and dilution susceptibility test. Format: functional.
Assay [9] concerns Staphylococcus epidermidis. Briefly: Antibacterial activity against Staphylococcus epidermidis KUB795 by antimicrobial disk and dilution susceptibility test. Format: functional.
For assay [10], the system named is Morganella morganii. Kind of assay: Antibacterial activity against Morganella morganii IID Kono by antimicrobial disk and dilution susceptibility test. The class given is functional.
The test system of assay [11] is Klebsiella pneumoniae. Briefly: Antibacterial activity against Klebsiella pneumoniae NCTC 9632 by antimicrobial disk and dilution susceptibility test. Format: functional.
The subject of assay [12] is Micrococcus luteus. Briefly: Antibacterial activity against Micrococcus luteus ATCC 9341 by antimicrobial disk and dilution susceptibility test. Format: functional.
Assay [13] deals with Enterococcus faecalis. Briefly: Antibacterial activity against Enterococcus faecalis ATCC 29212 by antimicrobial disk and dilution susceptibility test. The class given is functional.
Assay [14] relates to Enterobacter cloacae. Briefly: Antibacterial activity against Enterobacter cloacae IFO13535 by antimicrobial disk and dilution susceptibility test. Format: functional.
For assay [15], the system named is Citrobacter freundii. Briefly: Antibacterial activity against Citrobacter freundii ATCC 8090 by antimicrobial disk and dilution susceptibility test. The class given is functional.
For assay [16], the system named is Klebsiella aerogenes. Kind of assay: Antibacterial activity against Enterobacter aerogenes NCTC 10006 by antimicrobial disk and dilution susceptibility test. Format: functional.
The test system of assay [17] is Proteus vulgaris. Kind of assay: Antibacterial activity against Proteus vulgaris OX-19 by antimicrobial disk and dilution susceptibility test. The class given is functional.
Assay [18] concerns Escherichia coli. Briefly: Antibacterial activity against Escherichia coli NIHJ JC-2 by antimicrobial disk and dilution susceptibility test. The class given is functional.
The target of assay [19] is T1, Chitinase B. Briefly: Inhibition of Serratia marcescens chitinase ChiB. In outline: as §1

In the case of `CC[C@H]1OC(=O)[C@H](C)[C@@H](O)[C@H](C)[C@@H](O)[C@](C)(O)C[C@@H](C)/C(=N\OCc2cn(CCNC(=N)NC(=O)NC)nn2)[C@H](C)[C@@H](O)[C@]1(C)O`, in assay [1], the pIC50 is 4.62.

Take `CC[C@H]1OC(=O)[C@H](C)[C@@H](O)[C@H](C)[C@@H](OCc2cn(CCNC(=N)NC(=O)NC)nn2)[C@](C)(O)C[C@@H](C)[C@@H]2OC(C)(C)O[C@H]([C@H]2C)[C@]1(C)O`: the pIC50 in assay [1] is 4.92.

On to `C#CCO[C@@H]1[C@@H](C)[C@H](OC(=O)NCCCCNC(=N)NC(=O)NC)[C@@H](C)C(=O)O[C@H](CC)[C@@](C)(O)[C@@H]2OC(C)(C)O[C@H]([C@@H]2C)[C@H](C)C[C@@]1(C)O`, for which, in assay [1], the pIC50 is 6.66.

As for `CC[C@H]1OC(=O)[C@H](C)[C@@H](OCc2cn(CCNC(=N)NC(=O)NC)nn2)[C@H](C)[C@@H](O)[C@](C)(O)C[C@@H](C)[C@@H]2OC(C)(C)O[C@H]([C@H]2C)[C@]1(C)O`, the pIC50 in assay [1] was 5.48.

`CC[C@H]1OC(=O)[C@H](C)[C@@H](O)[C@H](C)[C@@H](O)[C@](C)(O)C[C@@H](C)[C@@H]2OC(C)(C)O[C@H]([C@H]2C)[C@]1(C)O`: in assay [1], the pIC50 was under 3.52.

With `CNC(=O)NC(=N)NCCN=[N+]=[N-]`, the pIC50 in assay [1] was 5.15.

With `CNC(=O)NC(=N)n1cccn1`, in assay [1], the pIC50 is under 3.52.

Take `C#CCO[C@@H]1[C@@H](C)[C@H](O)[C@@H](C)C(=O)O[C@H](CC)[C@@](C)(O)[C@@H]2OC(C)(C)O[C@H]([C@@H]2C)[C@H](C)C[C@@]1(C)O`: the pIC50 in assay [1] was under 3.52.

On to `C#CCO[C@@H]1[C@@H](C)[C@H](OC(=O)NCCCNC(=N)NC(=O)NC)[C@@H](C)C(=O)O[C@H](CC)[C@@](C)(O)[C@@H]2OC(C)(C)O[C@H]([C@@H]2C)[C@H](C)C[C@@]1(C)O`, for which the negative-log IC50 (pIC50) in assay [1] was 7.44. In addition, the MIC in assay [2], in assay [3], in assay [4], in assay [5], in [6] and in assay [7] was over 64 µg/mL each time. The MIC in assay [8], in [9], in [10], in [11], in assay [12] and in [13] was over 64 µg/mL in each case. In addition, the MIC in assay [14], in assay [15], in [16], in assay [17] and in assay [18] was over 64 µg/mL throughout.

Take `CC(=O)N[C@H]1[C@H](O[C@H]2[C@@H](O)[C@@H](NC(C)=O)[C@H](O[C@H]3[C@H](O)[C@H]4N=C(N(C)C)O[C@H]4[C@@H]3CO)O[C@@H]2CO)O[C@H](CO)[C@@H](O)[C@H]1O` [ALLOSAMIDIN]: the pIC50 in assay [1] is 7.05.

The compound `CC(=O)NC(=N)NCCC[C@@H]1NC(=O)[C@H](CCCC(=O)O)NC(=O)[C@H](Cc2c[nH]cn2)N2C(=O)[C@H](C[C@H]2O)NC(=O)[C@H]2CCCN2C1=O` [ARGADIN] showed a pIC50 in [19] of 7.48.

As to `CC[C@H]1OC(=O)[C@H](C)[C@@H](O[C@H]2C[C@@](C)(OC)[C@@H](O)[C@H](C)O2)[C@H](C)[C@@H](O[C@@H]2O[C@H](C)C[C@H](N(C)C)[C@H]2O)[C@](C)(O)C[C@@H](C)C(=O)[C@H](C)[C@@H](O)[C@]1(C)O` [ERYTHROMYCIN], the negative-log IC50 (pIC50) in assay [1] is under 3.52.

Source of the values: ChEMBL document CHEMBL3576758, “Creation of Customized Bioactivity within a 14-Membered Macrolide Scaffold: Design, Synthesis, and Biological Evaluation Using a Family-18 Chitinase” (J Med Chem, 2015).
